Tests used:
Assay type in all cases: functional, cell-based
MCF7 = test: Cytotoxicity against human MCF7 cells after 48 hrs by MTT assay; settings: MCF7, 48 h
Method in brief: (§1)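 Cells grown in RPMI-1640 or DMEM with 10% FBS, 37 °C, 5% CO2. Seeded at 1 × 10^5 cells/mL in 100 μL; adherent lines attached 12 h before dosing, suspension cells seeded at dosing. Compound at various concentrations in triplicate, 48 h. MTT (100 μg) added for 4 h, lysed with 20% SDS–50% DMF, OD 595 nm. IC50 by Reed–Muench method; cisplatin and paclitaxel as positive controls.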

SMMC-7721 = test: Cytotoxicity against human SMMC7721 cells after 48 hrs by MTT assay; settings: SMMC-7721, 48 h; method in brief: as §1
A549 = test: Cytotoxicity against human A549 cells after 48 hrs by MTT assay; settings: A549, 48 h; method in brief: as §1
[1] = Cytotoxicity against human HL60 cells after 48 hrs by MTT assay; settings: HL-60, 48 h; method in brief: as §1
SW480 = test: Cytotoxicity against human SW480 cells after 48 hrs by MTT assay; settings: SW480, 48 h; method in brief: as §1

Structure (SMILES) | IC50 (MCF7) [µM] | IC50 (SMMC-7721) [µM] | IC50 (A549) [µM] | IC50 [1] [µM] | IC50 (SW480) [µM]
CC(=O)O[C@H]1C[C@@H]2C[C@@]3(C4=C2CC[C@@]2(O4)C(=O)[C@]45C[C@H]2C[C@H](OC(C)=O)[C@H]4[C@]2(C)[C@@H](OC(C)=O)C[C@H](O)C(C)(C)[C@H]2C(=O)[C@@H]5OC(C)=O)[C@@H]1[C@]1(C)[C@@H](OC(C)=O)C[C@H](OC(C)=O)C(C)(C)[C@H]1C(=O)[C@@H]3O | 4.2 | 9.9 | > 10 | 4.6 | 4
CC(=O)O[C@H]1C[C@@H]2C[C@@]3(C(=O)[C@]24CCC2=C(O4)[C@]45C[C@H]2C[C@H](OC(C)=O)[C@H]4[C@]2(C)[C@@H](OC(C)=O)C[C@H](O)C(C)(C)[C@H]2C(=O)[C@@H]5OC(C)=O)[C@@H]1[C@]1(C)[C@@H](OC(C)=O)C[C@H](OC(C)=O)C(C)(C)[C@H]1C(=O)[C@@H]3O | > 10 | > 10 | > 10 | > 10 | > 10
CC(=O)O[C@H]1C[C@@H]2C[C@@]3(C(=O)[C@]24CCC2=C(O4)[C@]45C[C@H]2C[C@H](OC(C)=O)[C@H]4[C@]2(C)[C@@H](OC(C)=O)C[C@H](O)C(C)(C)[C@H]2C(=O)[C@@H]5O)[C@@H]1[C@]1(C)[C@@H](OC(C)=O)C[C@H](O)C(C)(C)[C@H]1C(=O)[C@@H]3O | > 10 | > 10 | > 10 | > 10 | > 10
CC(=O)O[C@H]1C[C@@H]2C[C@@]3(C(=O)[C@]24CCC2=C(O4)[C@@]45CC(=O)[C@@H]6C(C)(C)[C@@H](OC(C)=O)C[C@H](O)[C@@]6(C)[C@@H]4C(=O)C[C@@H]2C5)[C@@H]1[C@]1(C)[C@@H](OC(C)=O)C[C@H](O)C(C)(C)[C@H]1C(=O)[C@@H]3OC(C)=O | > 10 | > 10 | > 10 | > 10 | > 10
CC(=O)O[C@H]1C[C@@H]2C[C@@]3(C(=O)[C@]24CCC2=C(O4)[C@]45C[C@H]2C[C@H](OC(C)=O)[C@H]4[C@]2(C)[C@@H](OC(C)=O)C[C@H](O)C(C)(C)[C@H]2[C@@H](O)[C@@H]5O)[C@@H]1[C@]1(C)[C@@H](OC(C)=O)C[C@H](O)C(C)(C)[C@H]1[C@@H](O)[C@@H]3O | > 10 | > 10 | > 10 | > 10 | > 10
CC(=O)O[C@H]1C[C@@H]2C[C@@]3(C(=O)[C@H]2C[C@]2(CO)C(=O)[C@]45C[C@H]2C[C@H](OC(C)=O)[C@H]4[C@]2(C)[C@@H](OC(C)=O)C[C@H](O)C(C)(C)[C@H]2C(=O)[C@@H]5O)[C@@H]1[C@]1(C)[C@@H](OC(C)=O)C[C@H](O)C(C)(C)[C@H]1C(=O)[C@@H]3O | > 10 | > 10 | > 10 | > 10 | > 10
COC[C@@]1(C[C@@H]2C(=O)[C@]34C[C@H]2C[C@H](OC(C)=O)[C@H]3[C@]2(C)[C@@H](OC(C)=O)C[C@H](O)C(C)(C)[C@H]2C(=O)[C@@H]4O)C(=O)[C@]23C[C@H]1C[C@H](OC(C)=O)[C@H]2[C@]1(C)[C@@H](OC(C)=O)C[C@H](O)C(C)(C)[C@H]1C(=O)[C@@H]3O | > 10 | > 10 | > 10 | > 10 | > 10
COC[C@@]1(C[C@@H]2C(=O)[C@]34C[C@H]2C[C@H](OC(C)=O)[C@H]3[C@]2(C)[C@@H](OC(C)=O)C[C@H](O)C(C)(C)[C@H]2C(=O)[C@@H]4O)C(=O)[C@]23C[C@H]1C[C@H](OC(C)=O)[C@H]2[C@]1(C)[C@@H](OC(C)=O)C[C@H](O)C(C)(C)[C@H]1C(=O)[C@H]3O | > 10 | > 10 | > 10 | > 10 | > 10
COC[C@@]1(C[C@@H]2C(=O)[C@]34C[C@H]2C[C@H](OC(C)=O)[C@H]3[C@]2(C)[C@@H](OC(C)=O)C[C@H](O)C(C)(C)[C@H]2C(=O)[C@@H]4O)C(=O)[C@]23C[C@H]1C[C@H](O)[C@H]2[C@@]1(C)[C@H](C(=O)[C@@H]3O)C(C)(C)[C@@H](O)C[C@@H]1O | > 10 | > 10 | > 10 | > 10 | > 10
COC[C@@]1(C[C@@H]2C(=O)[C@]34C[C@H]2C[C@H](OC(C)=O)[C@H]3[C@@]2(C)[C@H](C(=O)[C@@H]4O)C(C)(C)[C@@H](O)C[C@@H]2O)C(=O)[C@]23C[C@H]1C[C@H](OC(C)=O)[C@H]2[C@]1(C)[C@@H](OC(C)=O)C[C@H](O)C(C)(C)[C@H]1C(=O)[C@@H]3O | > 10 | > 10 | > 10 | > 10 | > 10
CC(=O)O[C@H]1C[C@@H]2C[C@@]3(C(=O)[C@]24CC[C@@]42C(=O)[C@]45C[C@H]2C[C@H](OC(C)=O)[C@H]4[C@]2(C)[C@@H](OC(C)=O)C[C@H](O)C(C)(C)[C@H]2C(=O)[C@@H]5O)[C@@H]1[C@]1(C)[C@@H](OC(C)=O)C[C@H](OC(C)=O)C(C)(C)[C@H]1C(=O)[C@@H]3OC(C)=O | > 10 | > 10 | > 10 | > 10 | > 10
CC(=O)O[C@H]1C[C@@H]2C[C@@]3(CC(=O)[C@@H]4C(C)(C)[C@@H](O)C[C@H](OC(C)=O)[C@@]4(C)[C@H]13)C(=O)[C@]21CC[C@@]12C(=O)[C@]13C[C@H]2C[C@H](OC(C)=O)[C@H]1[C@]1(C)[C@@H](OC(C)=O)C[C@H](O)C(C)(C)[C@H]1C(=O)[C@@H]3OC(C)=O | > 10 | > 10 | > 10 | > 10 | > 10
CC(=O)O[C@H]1C(=O)[C@@]2(C)[C@H]([C@H](OC(=O)c3ccccc3)[C@]3(O)C[C@H](OC(=O)[C@H](O)[C@@H](NC(=O)c4ccccc4)c4ccccc4)C(C)=C1C3(C)C)[C@]1(OC(C)=O)CO[C@@H]1C[C@@H]2O [PACLITAXEL] | < 0.008 | < 0.008 | < 0.008 | < 0.008 | –

Source: ChEMBL document CHEMBL3351567, “Heterodimeric ent-kauranoids from Isodon tenuifolius” (J Nat Prod, 2014)
